{"data": "Measurements from different studies", "note": "Compare with care: the assays were run in different laboratories."}
{"Compound": "CC(C)C[C@@H]1NC(=O)CNC(=O)[C@H](CC(N)=O)NC(=O)[C@H](CCCNC(=N)N)NC(=O)[C@H]([C@@H](C)O)NC(=O)[C@@H]2CSSC[C@@H]3NC(=O)[C@H]([C@@H](C)O)NC(=O)CNC(=O)CNC(=O)[C@H](C(C)C)NC(=O)[C@@H]4CSSC[C@H](NC(=O)[C@H]([C@@H](C)O)NC(=O)[C@H](CSSC[C@H](NC(=O)[C@H](C(C)C)NC(=O)[C@@H]5CCCN5C1=O)C(=O)NCC(=O)N[C@@H](CCCCN)C(=O)N[C@@H]([C@@H](C)O)C(=O)N4)NC(=O)CNC(=O)[C@@H]1CCCN1C(=O)[C@H]([C@@H](C)O)NC(=O)[C@H](CC(N)=O)NC3=O)C(=O)N[C@@H](CO)C(=O)N[C@@H](Cc1c[nH]c3ccccc13)C(=O)N1CCC[C@H]1C(=O)N[C@@H](C(C)C)C(=O)N2", "tested on": "Sf9", "observed": "cell growth or viability", "method": "MTT", "time": "24 h", "IC50 [nM]": "> 32000"}
{"Compound": "C[N+]1=C2C=C(N)C(=O)c3[nH]cc(c32)CC1", "tested on": "Plasmodium falciparum", "observed": "parasite growth", "method": "SYBR Green", "strain": "DD2", "setting": "blood stage", "IC50 [nM]": 411}
{"Compound": "CCCCCCCCNC[C@H](O)c1cc(Cl)cc2c1-c1ccc(Cl)cc1C2", "tested on": "Plasmodium falciparum", "observed": "parasite growth", "method": "SYBR Green", "strain": "W2", "time": "48 h", "setting": "drug-resistant strain, blood stage", "IC50 [nM]": 5.1}
{"Compound": "CC(C)C[C@@H]1NC(=O)[C@H](CC(N)=O)NC(=O)[C@H](CCCNC(=N)N)NC(=O)[C@H]([C@@H](C)O)NC(=O)[C@@H]2CSSC[C@@H]3NC(=O)[C@H]([C@@H](C)O)NC(=O)CNC(=O)CNC(=O)[C@H](C(C)C)NC(=O)[C@@H]4CSSC[C@H](NC(=O)[C@H](CCCCN)NC(=O)[C@H](CSSC[C@H](NC(=O)[C@H](C(C)C)NC(=O)[C@@H]5CCCN5C(=O)[C@H](CC(C)C)NC1=O)C(=O)NCC(=O)N[C@@H](CCC(=O)O)C(=O)N[C@@H]([C@@H](C)O)C(=O)N4)NC(=O)CNC(=O)[C@@H]1CCCN1C(=O)[C@H]([C@@H](C)O)NC(=O)[C@H](CC(N)=O)NC3=O)C(=O)N[C@@H](CO)C(=O)N[C@@H](Cc1c[nH]c3ccccc13)C(=O)N1CCC[C@H]1C(=O)N[C@@H](C(C)C)C(=O)N2", "tested on": "Sf9", "observed": "cell growth or viability", "method": "MTT", "time": "24 h", "IC50 [nM]": 1800}
{"Compound": "CCCCNC[C@@H](O)c1cc(Cl)cc2c1-c1ccc(Cl)cc1C2", "tested on": "Plasmodium falciparum", "observed": "parasite growth", "method": "SYBR Green", "strain": "W2", "time": "48 h", "setting": "drug-resistant strain, blood stage", "IC50 [nM]": 29}
{"Compound": "CC(C)C[C@@H]1NC(=O)CNC(=O)[C@H](CC(N)=O)NC(=O)[C@H](CCCNC(=N)N)NC(=O)[C@H]([C@@H](C)O)NC(=O)[C@@H]2CSSC[C@@H]3NC(=O)[C@H]([C@@H](C)O)NC(=O)CNC(=O)CNC(=O)[C@H](C(C)C)NC(=O)[C@@H]4CSSC[C@H](NC(=O)[C@H]([C@@H](C)O)NC(=O)[C@H](CSSC[C@H](NC(=O)[C@H](C(C)C)NC(=O)[C@H](CCCCN)NC1=O)C(=O)NCC(=O)N[C@@H](CCC(=O)O)C(=O)N[C@@H]([C@@H](C)O)C(=O)N4)NC(=O)CNC(=O)[C@@H]1CCCN1C(=O)[C@H]([C@@H](C)O)NC(=O)[C@H](CC(N)=O)NC3=O)C(=O)N[C@@H](CO)C(=O)N[C@@H](Cc1c[nH]c3ccccc13)C(=O)N1CCC[C@H]1C(=O)N[C@@H](C(C)C)C(=O)N2", "tested on": "Sf9", "observed": "cell growth or viability", "method": "MTT", "time": "24 h", "IC50 [nM]": "> 32000"}
{"Compound": "C[N+]1=C2C=C(NCCc3ccc(O)cc3)C(=O)c3[nH]cc(c32)CC1", "tested on": "Plasmodium falciparum", "observed": "parasite growth", "method": "SYBR Green", "strain": "3D7", "setting": "blood stage", "IC50 [nM]": 18.8}
{"Compound": "N.N.[Cl][Pt][Cl]", "tested on": "NCI-H460", "observed": "cell growth or viability", "method": "MTT", "IC50 [nM]": 7550}
{"Compound": "Cn1cc2c3c1C(=O)C(N)=CC3=[N+](C)CC2", "tested on": "Plasmodium falciparum", "observed": "parasite growth", "method": "SYBR Green", "strain": "W2", "setting": "blood stage", "IC50 [nM]": 3030}
{"Compound": "CCCCCCCNC[C@H](O)c1cc(Cl)cc2c1-c1ccc(Cl)cc1C2", "tested on": "Plasmodium falciparum", "observed": "parasite growth", "method": "SYBR Green", "strain": "W2", "time": "48 h", "setting": "drug-resistant strain, blood stage", "IC50 [nM]": 4.4}
